A selection: hits, their analogues and other compounds. The true share with any hit is near 1.3%.
TbHK1 inh – Trypanosoma brucei hexokinase 1 inhibitors, primary screen, biochemical, G6PDH-coupled NADH absorbance, MLSCN library | inhibition, % at 10 µM | hit rate 0.11% among 220,000 | hexokinase 1 [Trypanosoma brucei] | recombinant TbHK1, G6PDH-coupled NADH A340;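 active means inhibition of 50% or more in the single-dose primary screen; inactive means inhibition below 50%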
Diaph inh CS – diaphorase inhibitors and chemical oxidizers, primary screen, counter-screen for diaphorase-coupled primary assays, biochemical, uHTS, resorufin fluorescence; hit rate 0.69% among 190,000; AID 1217, 2008; diaphorase resazurin-to-resorufin fluorescence, NADH, 16 min; bacterial (C. kluyveri) enzyme, not human; inhibition, % at 20 µM;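 active means primary screen inhibition at 20 µM above a set limit, cut at about 50% in these data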;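 further: plate controls were DMSO with full reaction for no effect and wells lacking NADH for full effect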
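Detection: fluorescence of resorufin formed from resazurin, Ex 544/Em 590 nm; test system: Clostridium kluyveri diaphorase enzyme; amount: 0.14 U/mL diaphorase, enzyme working solution; times: 16-min room-temperature incubation before reading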
PfG6PD inh – PfG6PD enzyme inhibitors, primary screen, biochemical, fluorescence intensity, uHTS | hit rate 0.78% among 350,000 | glucose-6-phosphate dehydrogenase-6-phosphogluconolactonase (Plasmodium falciparum 3D7) | inhibition, % at 20 µM | PfGluPho enzyme, NADPH resazurin-diaphorase fluorescence;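 active means inhibition reaching at least a set limit at 20 µM in the primary screen, cut at about 59% in these data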;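 further: 0% = DMSO wells with substrate and 100% = DMSO wells lacking glucose-6-phosphate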
HKDC1 inh – HKDC1 hexokinase inhibitors, primary screen, biochemical, fluorescence, uHTS; Q2TB90; recombinant HKDC1, G6PDH/diaphorase resazurin coupled fluorescence; inhibition, % at 20 µM; hit rate 0.16% among 340,000; AID 493160, 2011;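 active means inhibition above about 35% when tested at 20 µM, limit read from the data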;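 further: plate controls were DMSO wells with enzyme for no effect and DMSO wells lacking enzyme for full effect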
Target sequence (Q2TB90 whole entry, looked up): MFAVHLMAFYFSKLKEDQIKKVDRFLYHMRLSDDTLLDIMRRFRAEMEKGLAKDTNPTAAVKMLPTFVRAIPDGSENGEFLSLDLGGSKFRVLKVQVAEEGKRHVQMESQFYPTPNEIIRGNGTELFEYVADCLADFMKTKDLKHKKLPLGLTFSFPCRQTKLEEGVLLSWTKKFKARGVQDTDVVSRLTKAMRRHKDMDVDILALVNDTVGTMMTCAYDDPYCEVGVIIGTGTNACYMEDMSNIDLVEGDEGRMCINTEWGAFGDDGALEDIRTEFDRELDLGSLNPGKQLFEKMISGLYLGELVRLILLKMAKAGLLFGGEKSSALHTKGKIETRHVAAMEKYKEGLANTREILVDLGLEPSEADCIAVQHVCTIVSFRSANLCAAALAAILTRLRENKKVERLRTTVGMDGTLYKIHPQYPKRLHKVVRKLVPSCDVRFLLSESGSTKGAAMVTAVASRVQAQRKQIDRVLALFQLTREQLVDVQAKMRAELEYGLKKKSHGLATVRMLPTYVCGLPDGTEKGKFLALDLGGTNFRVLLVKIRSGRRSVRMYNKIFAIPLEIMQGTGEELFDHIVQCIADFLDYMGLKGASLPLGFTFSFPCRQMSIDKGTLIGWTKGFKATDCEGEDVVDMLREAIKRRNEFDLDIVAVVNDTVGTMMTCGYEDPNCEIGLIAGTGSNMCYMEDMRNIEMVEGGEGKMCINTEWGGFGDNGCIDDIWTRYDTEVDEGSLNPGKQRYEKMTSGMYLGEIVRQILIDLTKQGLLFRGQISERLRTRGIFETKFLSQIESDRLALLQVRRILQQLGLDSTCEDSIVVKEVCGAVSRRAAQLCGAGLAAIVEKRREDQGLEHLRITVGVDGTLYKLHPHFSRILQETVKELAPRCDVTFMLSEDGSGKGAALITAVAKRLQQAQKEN
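Incubation: 90 min at room temperature in dark / Material: recombinant HKDC1 (HK5) hexokinase enzyme, produced in-house / Quantity: enzyme 5 µg/mL final / Compound: one dose of 20 µM, 1% DMSO / Reagent: glucose and ATP substrates / Buffer or medium: Tris pH 8.0 buffer with MgCl2, Tween-20, BSA, BME / Technique: resorufin fluorescence at 613 nm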
G6PDH counter-1 – L. mesenteroides G6PDH inhibitors, counter-screen for G6PDH-coupled screening assays, biochemical, Leuconostoc mesenteroides enzyme; glucose-6-phosphate dehydrogenase [Leuconostoc mesenteroides]; Purified L. mesenteroides G6PDH, diaphorase/resazurin coupled fluorescence, 45 min; hit rate 0.12% among 200,000; inhibition, % at 5 µM; in the data active means inhibition above about 50%
G6PDH counter-2 – Leuconostoc G6PDH inhibition, confirmation, counter-screen for TbHK1 inhibitor project, biochemical, DPI cherry-picked compounds, single concentration; shares compounds with TbHK1 inh; purified G6PDH, NADH absorbance, 1 h; inhibition, % at 10 µM; hit rate 7% among 210; AID 2516, 2010;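 active means at least 50% inhibition in the glucose-6-phosphate dehydrogenase coupled counterscreen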
TbHK1 rescreen – TbHK1 inhibitor retest, confirmation, biochemical, DPI cherry-picked primary actives; shares compounds with TbHK1 inh; recombinant TbHK1, G6PDH-coupled NADH A340 absorbance; inhibition, % at 10 µM; hit rate 10% among 210;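 active means inhibition of at least 50% in both of the two screening runs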;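 further: 0% and 100% set by the maximum and minimum signal control wells on each plate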
Numbers without * were called inactive; . = no result shown; ! = not active in a repeat.

SMILES	TbHK1 inh	Diaph inh CS	PfG6PD inh	HKDC1 inh	G6PDH counter-1	others
Clc1ccc(-c2nnc(NC3=NCCCCC3)o2)cc1	50*	10	33	0	9	G6PDH counter-2=-3;TbHK1 rescreen=2
CC1(C)Cc2c(C#N)c(N)sc(=S)c2CO1	73*	30	37	-8	13	G6PDH counter-2=101*;TbHK1 rescreen=68*
CC(C)C(=O)NC(c1ccccc1)c1cc([N+](=O)[O-])c2cccnc2c1O (centres undefined)	15	39	44	14	55*
Cc1ncc(CO)c(/C=N/NC(=O)c2ccc(Br)cc2)c1O	-2	22	.	.	-20
S=C1NCN(Cc2ccco2)CN1c1cccc2ccccc12	-10	.	-5	9	.
O=C(/C=C/c1ccccc1)NC(=S)NNC(=O)c1ccco1	-29	52*	-35	-24	2
CC1(OC(=O)C2CCCC2)C(=O)C=C2C=C(c3ccsc3)N(Cc3ccccc3)C=C2C1=O (centres undefined)	-9	.	50	28	.
C=CC#CC[N+]1(CC#Cc2ccccc2)CCOCC1	16	-47	72*	34	1
CCOC(=O)N1CCN(C(=O)C2CCN(S(=O)(=O)N3CCC4(CC3)OCCO4)CC2)CC1	.	.	-12	-2	.
COc1ccc(N2CCN(C(=O)c3oc4c(c3C)C(=O)CCC4)CC2)cc1	.	.	-8	1	.
CC(C)(CNC(=O)c1ccc(S(=O)(=O)Nc2cccc(C(F)(F)F)c2)cc1)N1CCOCC1	.	.	1	-1	.
Cc1scc(C(=O)NNC(=O)CCC(=O)O)c1C	3	13	-16	-10	11
COC(=O)Cn1cc(/C=N/NC(=O)c2ccc(C#N)cc2F)c2ccccc21	-38	11	3	-7	7
CN1CCN(c2nc(-c3ccc(C(C)(C)C)cc3)nc3ccccc23)CC1	.	.	36	2	.
O=C(O)CCCCC1CCSS1 (centres undefined)	86*	10	-14	1	7	G6PDH counter-2=-39;TbHK1 rescreen=96*
Cc1ccc(-c2nnc3c4ccccc4c(C)nn23)cc1NC(=O)CN1CCOCC1	51*	11	.	.	0	G6PDH counter-2=-20;TbHK1 rescreen=-11
COc1ccc(NC(=S)N/N=C/c2cccn2Cc2ccc(F)cc2)cc1	-6	9	4	-6	-8
COc1ccc(C(=O)N2CCCC(c3nc(-c4ccc(C)o4)no3)C2)cc1OC (centres undefined)	.	.	1	-6	.
O=c1[nH]c(/C=C2\C=Nc3ccccc32)c(O)n1Cc1ccccc1F	-3	69*	14	1	6
Cc1ccc(NC(=S)NCC2CCN(C(C)c3ccccc3)C2)cc1 (centres undefined)	3	10	10	-2	6
COc1ccc(CNC(=O)C2CCN(C(=O)[C@@H](CC(C)C)NC(=O)OC(C)(C)C)CC2)cc1	56*	4	.	.	5	G6PDH counter-2=-9;TbHK1 rescreen=1
CC(O)c1nc2ccc(Cc3ccc4nc(C(C)O)[nH]c4c3)cc2[nH]1 (centres undefined)	55*	-6	-5	0	11	G6PDH counter-2=-5;TbHK1 rescreen=-7
CCN(CC)CCCN1C(=O)c2oc3ccccc3c(=O)c2C1c1cccnc1 (centres undefined)	54*	14	-9	1	0	G6PDH counter-2=-17;TbHK1 rescreen=-10
COc1ncnc2c1ncn2CCCNc1ccc(C)c(C)c1	.	.	7	.	.
CC(C)CNC(=O)NC1C(NC(=O)NCC(C)C)N(C)C(=O)N1C (centres undefined)	57*	-4	-8	-2	5	G6PDH counter-2=-9;TbHK1 rescreen=-2
SMILES	TbHK1 inh	Diaph inh CS	PfG6PD inh	HKDC1 inh	G6PDH counter-1	others
N#Cc1cc(Sc2ccccn2)c(Sc2ccccn2)cc1C#N	58*	20	23	1	2	G6PDH counter-2=-12;TbHK1 rescreen=-9
COc1ccc2c(c1)CCc1c(C(=O)N3CCOCC3)noc1-2	-10	15	0	-10	12
Cn1c(NNC(=O)/C=C/c2ccc3c(c2)OCO3)cc(=O)n(C)c1=O	-58	.	-9	0	.
Cc1cc(/C=C\c2ccc3cc(N(C)C)ccc3[n+]2C)c(C)n1-c1ccccc1	.	.	14	37*	.
CCN(CC)C(=O)C1=C(C)N(CCC2=CCCCC2)C(=O)C(CC(=O)NCc2cccc3ccccc23)C1 (centres undefined)	.	.	10	.	.
CCOP(=O)(OCC)c1nc(/C=C/c2ccccc2)oc1NCc1ccccc1	-40	54*	20	1	6
COc1ccc(CNCCCn2cnc(C(=O)Nc3ccc(C)c(C)c3)n2)cc1	.	.	7	-6	.
Cc1ccc(OCC(=O)NC(=S)Nc2ccc(Br)cn2)cc1	-16	.	1	-7	.
CN1CCN(C2=C(Cl)C(=O)C(c3cnc(N4CCCCC4)s3)=C(Cl)C2=O)CC1	-2	64*	91*	55*	51*
Cc1cc(C)n(CCC(=O)N/N=C/c2cccc([N+](=O)[O-])c2)n1	-4	.	8	4	.
O=[N+]([O-])c1ccc2nc(-c3ccncc3)[nH]c2c1	-51	.	35	6	.
c1ccc(-c2cc(N3CCCCC3)ncn2)cc1	-3	9	-1	-1	-8
Cc1ccc(O)c(NC(=O)CSc2n[nH]c(-c3ccccc3)n2)c1	.	.	-5	7	.
Cc1ccc2cc(C(c3nnnn3CC3CCCO3)N3CCc4ccccc4C3)c(=O)[nH]c2c1 (centres undefined)	-19	54*	10	14	-2
O=c1[nH]c2c(oc3ccccc32)c(=O)n1Cc1ccccc1	.	.	-8	-8	.
CCN(CC)S(=O)(=O)c1ccc(C(=O)NC2=C(C(=O)OC)SCC2)cc1	55*	30	-15	13	-4	G6PDH counter-2=-82;TbHK1 rescreen=-34
CCCCn1c(NC(=S)Nc2ccccc2)nc2ccccc21	62*	0	1	-32	-21	G6PDH counter-2=-33;TbHK1 rescreen=-37
CCCCCCn1c(SCC(=O)OC)nc2c1c(=O)[nH]c(=O)n2C	-3	15	78*	-17	-10
O=C(NC1CCCCC1)C1CCN(S(=O)(=O)N2CCOCC2)CC1	58*	4	-10	-7	-4	G6PDH counter-2=-13;TbHK1 rescreen=2
C[n+]1c(/C=C/c2ccc(O)cc2)ccc2ccccc21	.	.	12	3	.
Cc1ccc(C)c(NC(=O)c2nc(Cl)ccc2Cl)c1	-2	-1	6	-7	3
Cc1cccc(NC(=S)NNC(=O)c2cc3c(s2)CCC(C)C3)c1C (centres undefined)	71*	-11	-23	-15	7	G6PDH counter-2=-34;TbHK1 rescreen=-1
CCN(CC)C(=O)C1CCCN(C(=O)c2cc(COc3ccc4ncccc4c3)on2)C1 (centres undefined)	.	.	27	7	.
